Source: ChEMBL document CHEMBL3232993, “Design, synthesis, and structure-activity relationship of a novel series of GluN2C-selective potentiators” (J Med Chem, 2014)

Assays:
Type in all cases: cell-based
[1] = molecular target: Ionotropic glutamate receptor NMDA 1/2D (Rattus norvegicus) (UniProt P35439+Q62645); test: Potentiation of rat recombinant GluN1/GluN2D expressed in Xenopus laevis oocytes assessed as increase in glutamate/glycine-induced current response at 30 uM by two-electrode voltage clamp technique relative to control
How it was run: (§1)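 Two-electrode voltage clamp at −40 mV on Xenopus oocytes coexpressing GluN1 with GluN2A, 2B, 2C or 2D. […] Compounds came from 20 mM DMSO stocks, with 0.05–0.5% final DMSO. Some GluN2A oocytes were injected with K-BAPTA to limit current run-up. Recording solution was pH 7.4, 23 °C.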

[2] = molecular target: Glutamate NMDA receptor; Grin1/Grin2b (Rattus norvegicus) (UniProt P35439+Q00960); test: Potentiation of rat recombinant GluN1/GluN2B expressed in Xenopus laevis oocytes assessed as increase in glutamate/glycine-induced current response at 30 uM by two-electrode voltage clamp technique relative to control; how it was run: as §1
[3] = molecular target: Glutamate NMDA receptor; Grin1/Grin2c (Rattus norvegicus) (UniProt P35439+Q00961); test: Potentiation of rat recombinant GluN1/GluN2C expressed in Xenopus laevis oocytes assessed as increase in glutamate/glycine-induced current response at 30 uM by two-electrode voltage clamp technique relative to control; how it was run: as §1
[4] = molecular target: Glutamate NMDA receptor; Grin1/Grin2c (Rattus norvegicus, UniProt P35439+Q00961); test: Potentiation of rat recombinant GluN1/GluN2C expressed in Xenopus laevis oocytes assessed as increase in glutamate/glycine-induced current response by two-electrode voltage clamp technique relative to control
[5] = molecular target: Glutamate NMDA receptor; Grin1/Grin2a (Rattus norvegicus) (UniProt P35439+Q00959); test: Potentiation of rat recombinant GluN1/GluN2A expressed in Xenopus laevis oocytes assessed as increase in glutamate/glycine-induced current response at 30 uM by two-electrode voltage clamp technique relative to control; how it was run: as §1

Row | SMILES | Activity [1] [%] | Activity [2] [%] | Activity [3] [%] | max activation [3] [%] | EC50 [4] [µM] | Activity [5] [%]
1 | COC(=O)c1ccc(C2C(C(C)=O)=C(OC)C(=O)N2CCc2c[nH]c3ccccc23)cc1 (configuration not stated) | 82 | 91 | 127 | 163 | 37 | 109
2 | COC(=O)c1ccc(C2C(C(C)=O)=C(O)C(=O)N2CCc2c[nH]c3ccccc23)c(C)c1 (configuration not stated) | 85 | 95 | 129 | 165 | 35 | 101
3 | COC(=O)c1ccc(C2C(C(=O)c3cccnc3)=C(O)C(=O)N2CCc2c[nH]c3cc(C)ccc23)cc1 (configuration not stated) | 86 | 82 | 219 | 218 | 4.3 | 103
4 | COC(=O)c1ccc(C2C(C(C)=O)=C(O)C(=O)N2CCc2c[nH]c3ccccc23)c(OC)c1 (configuration not stated) | 100 | 83 | 132 | 183 | 46 | 102
5 | COC(=O)c1ccc(C2C(C(=O)c3cccnc3)=C(O)C(=O)N2CCc2c[nH]c3cc(F)ccc23)cc1 (configuration not stated) | 82 | 64 | 163 | 167 | 13 | 94
6 | COC(=O)c1ccc(C2C(C(C)=O)=C(O)C(=O)N2CCc2c[nH]c3c(C)cccc23)cc1 (configuration not stated) | 92 | 81 | 121 | 139 | 25 | 98
7 | COC(=O)c1ccc(C2C(C(=O)c3cccc(C)c3)=C(O)C(=O)N2CCc2c[nH]c3ccccc23)cc1 (configuration not stated) | 84 | 90 | 122 | 131 | 16 | 97
8 | COC(=O)c1ccc(C2C(C(C)=O)=C(O)C(=O)N2CCc2c[nH]c3ccccc23)c(F)c1 (configuration not stated) | 91 | 96 | 123 | 155 | 37 | 93
9 | COC(=O)c1ccc(C2C(C(C)=O)=C(OC(C)=O)C(=O)N2CCc2c[nH]c3ccccc23)cc1 (configuration not stated) | 92 | 90 | 120 | 173 | 52 | 95
10 | COC(=O)c1ccc(C2C(C(=O)c3cccnc3)=C(O)C(=O)N2CCc2c[nH]c3cc(OC)ccc23)cc1 (configuration not stated) | 85 | 98 | 194 | 204 | 8 | 84
11 | COC(=O)c1ccc(C2C(C(=O)c3cccnc3)=C(O)C(=O)N2CCc2c[nH]c3cc(Cl)ccc23)cc1 (configuration not stated) | 86 | 66 | 170 | 204 | 8.5 | 93
12 | COC(=O)c1ccc(C2C(C(=O)c3cccnc3)=C(O)C(=O)N2CCc2c[nH]c3c(F)cccc23)cc1 (configuration not stated) | 86 | 84 | 161 | 191 | 18 | 105
13 | CCOC(=O)c1ccc(C2C(C(C)=O)=C(O)C(=O)N2CCc2c(C)[nH]c3ccccc23)cc1 (configuration not stated) | 85 | 99 | 220 | 265 | 13 | 108
14 | C=CC(=O)OC1=C(C(C)=O)C(c2ccc(C(=O)OC)cc2)N(CCc2c(C)[nH]c3ccccc23)C1=O (configuration not stated) | 100 | 104 | 125 | 208 | 105 | 106
15 | COC(=O)c1ccc(C2C(C(C)=O)=C(O)C(=O)N2CCc2c[nH]c3ccccc23)cc1O (configuration not stated) | 90 | 79 | 123 | 151 | 29 | 81
16 | COC(=O)c1ccc(C2C(C(C)=O)=C(O)C(=O)N2CCc2c[nH]c3ccccc23)c(Cl)c1 (configuration not stated) | 90 | 87 | 139 | 191 | 36 | 103
17 | CCOC(=O)c1ccc(C2C(C(C)=O)=C(O)C(=O)N2CCc2c[nH]c3ccccc23)c(O)c1 (configuration not stated) | 88 | 100 | 145 | 194 | 40 | 110
18 | CN(C)C(=O)c1ccc(C2C(C(=O)c3cccnc3)=C(O)C(=O)N2CCc2c[nH]c3ccccc23)cc1 (configuration not stated) | 89 | 86 | 101 | – | – | 118
19 | CCCC(=O)OC1=C(C(C)=O)C(c2ccc(C(=O)OC)cc2)N(CCc2c(C)[nH]c3ccccc23)C1=O (configuration not stated) | 93 | 93 | 186 | 184 | 17 | 112
20 | CCOC(=O)c1ccc(C2C(C(=O)c3cccnc3)=C(O)C(=O)N2CCc2c[nH]c3ccccc23)cc1 (configuration not stated) | 83 | 71 | 201 | 207 | 8.2 | 97
21 | N#Cc1ccc(C2C(C(=O)c3cccnc3)=C(O)C(=O)N2CCc2c[nH]c3ccccc23)cc1 (configuration not stated) | 94 | 89 | 100 | – | – | 98
22 | NS(=O)(=O)c1ccc(C2C(C(=O)c3cccnc3)=C(O)C(=O)N2CCc2c[nH]c3ccccc23)cc1 (configuration not stated) | 83 | 82 | 123 | 130 | – | 86
23 | COC(=O)c1ccc(C2C(C(=O)c3cccnc3)=C(O)C(=O)N2CCc2c(C)[nH]c3ccccc23)cc1 (configuration not stated) | 82 | 77 | 174 | 204 | 13 | 82
24 | COC(=O)c1ccc(C2C(C(=O)c3cccnc3)=C(O)C(=O)N2CCc2cn(C)c3ccccc23)cc1 (configuration not stated) | 85 | 87 | 106 | – | – | 111
25 | COC(=O)c1ccccc1C1C(C(C)=O)=C(O)C(=O)N1CCc1c[nH]c2ccccc12 (configuration not stated) | 93 | 78 | 99 | – | – | 88
26 | NC(=O)c1ccc(C2C(C(=O)c3cccnc3)=C(O)C(=O)N2CCc2c[nH]c3ccccc23)cc1 (configuration not stated) | 91 | 92 | 90 | – | – | 101
27 | CNC(=O)c1ccc(C2C(C(=O)c3cccnc3)=C(O)C(=O)N2CCc2c[nH]c3ccccc23)cc1 (configuration not stated) | 89 | 105 | 93 | – | – | 96
28 | COC(=O)c1ccc(C2C(C(C)=O)=C(O)C(=O)N2CCc2c(C)[nH]c3ccccc23)cc1 (racemic) | 95 | 88 | 179 | 217 | – | 97
29 | COC(=O)c1cccc(C2C(C(C)=O)=C(O)C(=O)N2CCc2c[nH]c3ccccc23)c1 (configuration not stated) | 94 | 88 | 94 | – | – | 99
30 | COC(=O)c1ccc(C2C(C(C)=O)=C(O)C(=O)N2CCc2c[nH]c3ccccc23)cc1OC (configuration not stated) | 86 | 80 | 92 | – | – | 98
